Data published in ChEMBL document CHEMBL3632506, “Esters of some non-steroidal anti-inflammatory drugs with cinnamyl alcohol are potent lipoxygenase inhibitors with enhanced anti-inflammatory activity” (Bioorg Med Chem Lett, 2015).
pIC50: −log10 of the molar value. The source made the active and inactive calls. The calls are words filed in the database; no cut-off is given here.

Tests used:
Rattus norvegicus [1] = experiment: Antiinflammatory activity in rat assessed as reduction of carrageenan-induced paw oedema at 0.15 mmol/kg, ip administered 5 mins before carrageenan challenge measured after 3.5 hrs; type: functional
Summary of the method: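 Rat carrageenan-induced paw oedema; compounds given ip at 0.15 mmol/kg body weight. Result expressed as percent inhibition of oedema relative to controls; mean of 6–8 animals; significance by Student's t test.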

Liver = experiment: Antioxidant activity in rat hepatic microsomal membrane assessed as inhibition of ferrous ascorbate-induced lipid peroxidation after 45 mins by spectrophotometric analysis; type: functional, cell membranes
[2] = Inhibition of soybean lipoxygenase assessed as reduction in conversion of sodium linoleate to 13-hydroperoxylinoleic acid up to 7 mins; set-up: species or system Glycine max
Glycine max = experiment: Competitive inhibition of soybean lipoxygenase 1 mM of sodium linoleate assessed as reduction of 13-hydroperoxylinoleic acid formation up to 7 mins
Summary of the method: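 Soybean lipoxygenase run with linoleic acid at 1 mM, above the saturating substrate concentration, under the same conditions as the standard inhibition assay, to test for competitive inhibition.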

[3] = Antioxidant activity assessed as DPPH radical scavenging activity at 0.2 mM after 30 mins; type: physicochemical; details: 0.5 h, 200 µM
Rattus norvegicus [4] = experiment: Antidyslipidemic activity in rat Triton-WR1339-induced hyperlipidemic model assessed as reduction of plasma triglyceride level at 0.15 mmol/kg, ip after 24 hrs; type: functional; set-up: scale not given: the % may be the effect or the level left
Summary of the method: (§1)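 Hyperlipidemia induced in rats by tyloxapol 200 mg/kg ip; compounds given ip at 150 μmol/kg. Serum total cholesterol, triglycerides and LDL-cholesterol compared with hyperlipidemic controls. Groups of six to eight rats; significance by Student's t test.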

Rattus norvegicus [5] = experiment: Antidyslipidemic activity in rat Triton-WR1339-induced hyperlipidemic model assessed as reduction of plasma low density lipoprotein cholesterol level at 0.15 mmol/kg, ip after 24 hrs; type: functional; set-up: scale not given: the % may be the effect or the level left; summary of the method: as §1
Rattus norvegicus [6] = experiment: Antidyslipidemic activity in rat Triton-WR1339-induced hyperlipidemic model assessed as reduction of plasma total cholesterol level at 0.15 mmol/kg, ip after 24 hrs; type: functional; set-up: scale not given: the % may be the effect or the level left; summary of the method: as §1
Rattus norvegicus [7] = experiment: Antiinflammatory activity in rat assessed as reduction of carrageenan-induced paw oedema at 0.30 mmol/kg, ip administered 5 mins before carrageenan challenge measured after 3.5 hrs; type: functional

Row | SMILES | inhibition in vivo at 150 µmol/kg (Rattus norvegicus [1]) | inhibition (Liver) | pIC50 [2] | inhibition (Glycine max) | Activity [3] | Activity (Rattus norvegicus [4]) | Activity (Rattus norvegicus [5]) | Activity (Rattus norvegicus [6]) | inhibition in vivo at 300 µmol/kg (Rattus norvegicus [7])
1 | O=C(Cc1c[nH]c2ccccc12)OC/C=C/c1ccccc1 | 33% | inactive | 3.94 | inactive | Not Active |  |  |  | 
2 | CC(Cc1ccc(O)c(O)c1)C(C)Cc1ccc(O)c(O)c1 (stereo unspecified) [NORDIHYDROGUAIARETIC ACID] |  |  | 5.89 |  |  |  |  |  | 
3 | OC/C=C/c1ccccc1 [CINNAMIC ALCOHOL] | 13% |  | 3.60 |  |  |  |  |  | 
4 | Cc1c(Cl)cccc1Nc1ccccc1C(=O)O [TOLFENAMIC ACID] | 24% |  |  |  |  |  |  |  | 
5 | O=C(O)Cc1ccccc1Nc1c(Cl)cccc1Cl [DICLOFENAC] | 37% |  |  |  |  |  |  |  | 
6 | CC(C(=O)OC/C=C/c1ccccc1)c1cccc(C(=O)c2ccccc2)c1 (stereo unspecified) | 55% | inactive | 4.65 | inactive | Not Active |  |  |  | 
7 | Cc1c(Cl)cccc1Nc1ccccc1C(=O)OC/C=C/c1ccccc1 | 42% | inactive | 5.02 | inactive | Not Active |  |  |  | 
8 | Cc1cccc(Nc2ccccc2C(=O)OC/C=C/c2ccccc2)c1C | 62% | inactive | 4.42 | inactive | Not Active |  |  |  | 
9 | O=C(OC/C=C/c1ccccc1)c1ccccc1Nc1cccc(C(F)(F)F)c1 | 48% | inactive | 5.05 | inactive | Not Active | 50.1% | 65.1% | 48.4% | 
10 | COc1ccc2c(c1)c(CC(=O)OC/C=C/c1ccccc1)c(C)n2C(=O)c1ccc(Cl)cc1 | 56% | inactive | 5.05 | inactive | Not Active |  |  |  | 
11 | O=C(CCCCC1CCSS1)OC/C=C/c1ccccc1 (stereo unspecified) | 48% | inactive | 4.95 | inactive | Not Active |  |  |  | 57%
12 | CC(C)Cc1ccc(C(C)C(=O)OC/C=C/c2ccccc2)cc1 (stereo unspecified) | 46% | inactive | 5.17 | inactive | Not Active | 77.5% | 75% | 53.3% | 68%
13 | O=C(Cc1ccccc1Nc1c(Cl)cccc1Cl)OC/C=C/c1ccccc1 | 53% | inactive | 4.11 | inactive | Not Active | 71.6% | 76.8% | 78.4% | 
14 | COc1ccc2c(c1)c(CC(=O)O)c(C)n2C(=O)c1ccc(Cl)cc1 [INDOMETHACIN] | 42% |  |  |  |  |  |  |  | 
15 | COc1ccc2cc([C@H](C)C(=O)OC/C=C/c3ccccc3)ccc2c1 | 60% | inactive | 4.39 | inactive | Not Active |  |  |  | 
16 | O=C(O)c1ccccc1Nc1cccc(C(F)(F)F)c1 [FLUFENAMIC ACID] | 19% |  |  |  |  |  |  |  | 
17 | COc1ccc2cc([C@H](C)C(=O)O)ccc2c1 [NAPROXEN] | 11% |  |  |  |  |  |  |  | 
18 | CC(C)Cc1ccc(C(C)C(=O)O)cc1 (stereo unspecified) [IBUPROFEN] | 36% |  |  |  |  |  |  |  | 
19 | Cc1cccc(Nc2ccccc2C(=O)O)c1C [MEFENAMIC ACID] | 44% |  |  |  |  |  |  |  | 
